Reference: paper PMC9340768 (Journal of Medicinal Chemistry, 2022)
Values after ≈ are worked out from the molar mass of the structure shown.

Key:
[1] = target: human CD137 (Homo sapiens, UniProt Q07011); assay: SPR binding to human CD137
[2] = Pharmacokinetics in Sprague-Dawley rats; conditions: rat, in vivo, iv, 2 mg/kg, SD rats, 2 mg/kg IV bolus; for clearance: CL (mL/min/kg); for half-life: t½ (h), terminal half-life
[3] = system: human PBMCs cocultured with HT1376; assay: PBMC/HT1376 coculture cytokine secretion assay; format: cell-based; conditions: anti-CD3 stimulated PBMCs with HT1376
How it was run: (§1)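 Frozen healthy-donor human PBMCs were thawed, washed in PBS with benzonase and resuspended in RPMI with 10% heat-inactivated FBS, HEPES and glutamine. PBMCs (1 × 10^6/mL) were plated with tumor cells (1 × 10^5/mL) at 10:1, stimulated with soluble anti-CD3 OKT3 (100 ng/mL), and given diluted test compound. Incubation was 2 days at 37 °C, 5% CO2. Supernatant IFNγ and IL-2 were measured by Luminex; four-parameter fit, n = 3.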

[4] = Thermodynamic solubility; format: physicochemical; conditions: pH 7.4
[5] = system: human PBMCs cocultured with MC38-Nectin-4; assay: PBMC/MC38-Nectin-4 coculture cytokine secretion assay; format: cell-based; conditions: anti-CD3 stimulated; IFNγ after 48 h
How it was run: as §1

[6] = system: MC38-Nectin-4 tumors; assay: CIVO intratumoral microdosing pharmacodynamics; format: in vivo, huCD137 C57Bl/6 mice; conditions: 1.85 μM microdose, 24 h, IHC; compared to vehicle or MMAE injection sites
How it was run: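 C57BL/6J-hCD137 mice bearing subcutaneous MC38-Nectin-4 tumors (around 860 mm3; three mice) were anesthetized and microdosed transcutaneously with the CIVO device. Each 2 μL injection held vehicle (25 mM histidine, 10% sucrose pH 7), 120 μM MMAE or 1.85 μM test compound, plus fluorescent tracking microspheres. Tumors were taken 24 h later, formalin-fixed, paraffin-embedded and stained by fluorescent IHC for CD8, GzB and DAPI. CD8+/GzB+ cells were normalized to total CD8+ cells; one-way ANOVA with Dunnett's post-test.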

[7] = system: CT26-Nectin-4 tumors; assay: CT26-Nectin-4 syngeneic tumor model; format: in vivo, Balb/c mice; conditions: 1 and 5 mg/kg QD IP

| SMILES | Kd [1] [nM] | clearance [2] [mL/min/kg] | half-life [2] [h] | secretion of proinflammatory cytokines IFNγ and IL-2 [3] | other results |
| --- | --- | --- | --- | --- | --- |
| CCCC[C@@H]1NC(=O)[C@H](Cc2ccc(O)cc2)NC(=O)[C@@H]2CCCN2C(=O)[C@H](CCC(=O)O)NC(=O)[C@H](C)NC(=O)[C@H](Cc2ccccc2)NC(=O)[C@@H]2CSCCC(=O)N3CN(CN(C3)C(=O)CCSC[C@H](NC(C)=O)C(=O)N[C@@H](CC(C)(C)C)C(=O)N3CCC[C@H]3C(=O)N[C@@H](CCC(=O)O)C(=O)N[C@H](CCCCNC(=O)CCc3cn(CCOCCOCCOCCN(CCOCCOCCOCCC(=O)N[C@H]4CSCCC(=O)N5CN6CN(C5)C(=O)CCSC[C@H](NC(=O)[C@@H](CC(=O)O)NC(=O)[C@H](Cc5cccc7ccccc57)NC(=O)[C@@H]5CCCN5C4=O)C(=O)N[C@@H](CCSC)C(=O)N[C@@H](CCCCNC(=N)N)C(=O)N[C@@H](CC(=O)O)C(=O)N[C@@H](Cc4c[nH]c5ccccc45)C(=O)N[C@@H](CO)C(=O)N[C@@H]([C@@H](C)O)C(=O)N4CCC[C@H]4C(=O)N4C[C@H](O)C[C@H]4C(=O)N[C@@H](Cc4c[nH]c5ccccc45)C(=O)N[C@H](C(N)=O)CSCCC6=O)CCOCCOCCOCCn4cc(CCC(=O)NCCCC[C@H]5NC(=O)[C@H](CCC(=O)O)NC(=O)[C@@H]6CCCN6C(=O)[C@H](CC(C)(C)C)NC(=O)[C@@H](NC(C)=O)CSCCC(=O)N6CN7CN(C6)C(=O)CCSC[C@H](NC(=O)[C@H](Cc6ccc(O)cc6)NC(=O)[C@@H]6CCCN6C5=O)C(=O)N[C@@H](Cc5ccccc5)C(=O)N[C@@H](C)C(=O)N[C@@H](CCC(=O)O)C(=O)N5CCC[C@H]5C(=O)N[C@@H](Cc5ccc(O)cc5)C(=O)N[C@@H](CCCC)C(=O)N[C@H](C(N)=O)CSCCC7=O)nn4)nn3)C(=O)N3CCC[C@H]3C(=O)N[C@@H](Cc3ccc(O)cc3)C(=O)N2)C(=O)CCSC[C@@H](C(N)=O)NC1=O [BCY12487] | ~8 | – | – | – | – |
| CCCC[C@@H]1NC(=O)[C@H](Cc2ccc(O)cc2)NC(=O)[C@@H]2CCCN2C(=O)[C@H](CC(=O)O)NC(=O)[C@H](C)NC(=O)[C@H](Cc2ccccc2)NC(=O)[C@@H]2CSCCC(=O)N3CN(CN(C3)C(=O)CCSC[C@@H](C(N)=O)NC1=O)C(=O)CCSCCC(=O)N[C@@H](CC(C)(C)C)C(=O)N1CCC[C@H]1C(=O)N[C@@H](CCC(=O)O)C(=O)N[C@H](CCCCNC(=O)CCc1cn(CCOCCOCCOCCN(CCOCCOCCOCCC(=O)N[C@H]3CSCCC(=O)N4CN5CN(C4)C(=O)CCSC[C@H](NC(=O)[C@@H](CC(=O)O)NC(=O)[C@H](Cc4cccc6ccccc46)NC(=O)[C@@H]4CCCN4C3=O)C(=O)N[C@@H](CCSC)C(=O)N[C@@H](CCCCNC(=N)N)C(=O)N[C@@H](CC(=O)O)C(=O)N[C@@H](Cc3c[nH]c4ccccc34)C(=O)N[C@@H](CO)C(=O)N[C@@H]([C@@H](C)O)C(=O)N3CCC[C@H]3C(=O)N3C[C@H](O)C[C@H]3C(=O)N[C@@H](Cc3c[nH]c4ccccc34)C(=O)N[C@H](C(N)=O)CSCCC5=O)CCOCCOCCOCCn3cc(CCC(=O)NCCCC[C@H]4NC(=O)[C@H](CCC(=O)O)NC(=O)[C@@H]5CCCN5C(=O)[C@H](CC(C)(C)C)NC(=O)CCSCCC(=O)N5CN6CN(C5)C(=O)CCSC[C@H](NC(=O)[C@H](Cc5ccc(O)cc5)NC(=O)[C@@H]5CCCN5C4=O)C(=O)N[C@@H](Cc4ccccc4)C(=O)N[C@@H](C)C(=O)N[C@@H](CC(=O)O)C(=O)N4CCC[C@H]4C(=O)N[C@@H](Cc4ccc(O)cc4)C(=O)N[C@@H](CCCC)C(=O)N[C@H](C(N)=O)CSCCC6=O)nn3)nn1)C(=O)N1CCC[C@H]1C(=O)N[C@@H](Cc1ccc(O)cc1)C(=O)N2 [BCY12587] | – | 4.5 | 17 | dose-dependent increase | solubility thermodynamic [4]: 3100 µg/mL (≈ 446 µM) |
| CCCC[C@@H]1NC(=O)[C@H](Cc2ccc(O)cc2)NC(=O)[C@@H]2CCCN2C(=O)[C@H](CC(=O)O)NC(=O)[C@H](C)NC(=O)[C@H](Cc2ccccc2)NC(=O)[C@@H]2CSCCC(=O)N3CN(CN(C3)C(=O)CCSC[C@@H](C(=O)N[C@@H](C)C(N)=O)NC1=O)C(=O)CCSC[C@H](NC(=O)[C@H](C)NC(C)=O)C(=O)N[C@@H]([C@@H](C)CC)C(=O)N[C@@H](CCC(=O)O)C(=O)N[C@@H](CCC(=O)O)C(=O)N[C@H](CCCCNC(=O)CCc1cn(CCOCCOCCOCCN(CCOCCOCCOCCC(=O)N[C@H]3CSCCC(=O)N4CN5CN(C4)C(=O)CCSC[C@H](NC(=O)[C@@H](CC(=O)O)NC(=O)[C@H](Cc4cccc6ccccc46)NC(=O)[C@@H]4CCCN4C3=O)C(=O)N[C@@H](CCSC)C(=O)N[C@@H](CCCCNC(=N)N)C(=O)N[C@@H](CC(=O)O)C(=O)N[C@@H](Cc3c[nH]c4ccccc34)C(=O)N[C@@H](CO)C(=O)N[C@@H]([C@@H](C)O)C(=O)N3CCC[C@H]3C(=O)N3C[C@H](O)C[C@H]3C(=O)N[C@@H](Cc3c[nH]c4ccccc34)C(=O)N[C@H](C(N)=O)CSCCC5=O)CCOCCOCCOCCn3cc(CCC(=O)NCCCC[C@H]4NC(=O)[C@H](CCC(=O)O)NC(=O)[C@H](CCC(=O)O)NC(=O)[C@H]([C@@H](C)CC)NC(=O)[C@@H](NC(=O)[C@H](C)NC(C)=O)CSCCC(=O)N5CN6CN(C5)C(=O)CCSC[C@H](NC(=O)[C@H](Cc5ccc(O)cc5)NC(=O)[C@H](CCC(N)=O)NC4=O)C(=O)N[C@@H](Cc4ccccc4)C(=O)N[C@@H](C)C(=O)N[C@@H](CC(=O)O)C(=O)N4CCC[C@H]4C(=O)N[C@@H](Cc4ccc(O)cc4)C(=O)N[C@@H](CCCC)C(=O)N[C@H](C(=O)N[C@@H](C)C(N)=O)CSCCC6=O)nn3)nn1)C(=O)N[C@@H](CCC(N)=O)C(=O)N[C@@H](Cc1ccc(O)cc1)C(=O)N2 [BCY11864] | – | – | 0.95 | dose-dependent increase | functional activity in PBMCs cocultured with MC38-Nectin-4 [5]: functionally active; proportion of CD8+/GzB+ double positive cells of total CD8+ cells [6]: increase |
| CCCC[C@@H]1NC(=O)[C@H](Cc2ccc(O)cc2)NC(=O)[C@@H]2CCCN2C(=O)[C@H](CC(=O)O)NC(=O)[C@H](C)NC(=O)[C@H](Cc2ccccc2)NC(=O)[C@@H]2CSCCC(=O)N3CN(CN(C3)C(=O)CCSC[C@@H](C(=O)N[C@@H](C)C(N)=O)NC1=O)C(=O)CCSC[C@H](NC(C)=O)C(=O)N[C@@H](CC(C)(C)C)C(=O)N1CCC[C@H]1C(=O)N[C@@H](CCC(=O)O)C(=O)N[C@H](CCCCNC(=O)CCc1cn(CCOCCOCCOCCOCCOCCC(=O)N[C@H]3CSCCC(=O)N4CN5CN(C4)C(=O)CCSC[C@H](NC(=O)[C@@H](CC(=O)O)NC(=O)[C@H](Cc4cccc6ccccc46)NC(=O)[C@@H]4CCCN4C3=O)C(=O)N[C@@H](CCSC)C(=O)N[C@@H](CCCCNC(=N)N)C(=O)N[C@@H](CC(=O)O)C(=O)N[C@@H](Cc3c[nH]c4ccccc34)C(=O)N[C@@H](CO)C(=O)N[C@@H]([C@@H](C)O)C(=O)N3CCC[C@H]3C(=O)N3C[C@H](O)C[C@H]3C(=O)N[C@@H](Cc3c[nH]c4ccccc34)C(=O)N[C@H](C(N)=O)CSCCC5=O)nn1)C(=O)N1CCC[C@H]1C(=O)N[C@@H](Cc1ccc(O)cc1)C(=O)N2 [BCY10572] | – | 18 | – | dose-dependent increase | antitumor activity ([7]; huCD137-Balb/c mice): Potent antitumor activity; antitumor activity ([7]; wt Balb/c mice): no BCY10572 antitumor activity |
| CCCC[C@@H]1NC(=O)[C@H](Cc2ccc(O)cc2)NC(=O)[C@@H]2CCCN2C(=O)[C@H](CC(N)=O)NC(=O)[C@H](C)NC(=O)[C@H](Cc2ccccc2)NC(=O)[C@@H]2CSCCC(=O)N3CN(CN(C3)C(=O)CCSC[C@H](NC(C)=O)C(=O)N[C@@H](CC(C)(C)C)C(=O)N3CCC[C@H]3C(=O)N[C@@H](CCC(=O)O)C(=O)N[C@H](CCCCNC(=O)CCc3cn(CCOCCOCCOCCN(CCOCCOCCOCCC(=O)N[C@H]4CSCCC(=O)N5CN6CN(C5)C(=O)CCSC[C@H](NC(=O)[C@@H](CC(=O)O)NC(=O)[C@H](Cc5cccc7ccccc57)NC(=O)[C@@H]5CCCN5C4=O)C(=O)N[C@@H](CCSC)C(=O)N[C@@H](CCCCNC(=N)N)C(=O)N[C@@H](CC(=O)O)C(=O)N[C@@H](Cc4c[nH]c5ccccc45)C(=O)N[C@@H](CO)C(=O)N[C@@H]([C@@H](C)O)C(=O)N4CCC[C@H]4C(=O)N4C[C@H](O)C[C@H]4C(=O)N[C@@H](Cc4c[nH]c5ccccc45)C(=O)N[C@H](C(N)=O)CSCCC6=O)CCOCCOCCOCCn4cc(CCC(=O)NCCCC[C@H]5NC(=O)[C@H](CCC(=O)O)NC(=O)[C@@H]6CCCN6C(=O)[C@H](CC(C)(C)C)NC(=O)[C@@H](NC(C)=O)CSCCC(=O)N6CN7CN(C6)C(=O)CCSC[C@H](NC(=O)[C@H](Cc6ccc(O)cc6)NC(=O)[C@@H]6CCCN6C5=O)C(=O)N[C@@H](Cc5ccccc5)C(=O)N[C@@H](C)C(=O)N[C@@H](CC(N)=O)C(=O)N5CCC[C@H]5C(=O)N[C@@H](Cc5ccc(O)cc5)C(=O)N[C@@H](CCCC)C(=O)N[C@H](C(N)=O)CSCCC7=O)nn4)nn3)C(=O)N3CCC[C@H]3C(=O)N[C@@H](Cc3ccc(O)cc3)C(=O)N2)C(=O)CCSC[C@@H](C(N)=O)NC1=O [BCY12486] | ~8 | – | – | – | – |
